In ChEMBL document CHEMBL1158347, “Substituted quinazolines, part 3. Synthesis, in vitro antitumor activity and molecular modeling study of certain 2-thieno-4(3H)-quinazolinone analogs” (2009):

Legend:
Assay type in all cases: functional
[1] = Growth inhibition of human renal cancer cells after 48 hrs; details: Cancer cell lines
Summary of the method: (§1)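 NCI in vitro disease-oriented human tumor cell line screen. Compounds passing a one-dose primary assay (MCF-7, NCI-H460, SF-268; pass = growth of any line reduced to 32% or less) were tested on the 60-line panel over a 5-log dose range. Compounds were dissolved in DMSO, with under 1% DMSO in final dilutions, and tested in duplicate at 6×10^4 cells/ml. Cells were incubated at 37 °C in 5% CO2 for 48 h, then diluted 10-fold in saline and counted with a Coulter counter, with counts corrected for dilution. Controls held PBS/DMSO at identical dilutions. GI50 was reported per line and as subpanel/full-panel mean-graph midpoint.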

[2] = Growth inhibition of human leukemia cells after 48 hrs; details: Leukemia cell; summary of the method: as §1
[3] = Growth inhibition of human breast cancer cells after 48 hrs; details: Cancer cell lines; summary of the method: as §1
[4] = Growth inhibition of human CNS cancer cells after 48 hrs; details: Cancer cell lines; summary of the method: as §1
[5] = Growth inhibition of human ovarian cancer cells after 48 hrs; details: Cancer cell lines; summary of the method: as §1
[6] = Growth inhibition of human melanoma cells after 48 hrs; details: Melanoma cell; summary of the method: as §1
[7] = Growth inhibition of human prostate cancer cells after 48 hrs; details: Cancer cell lines; summary of the method: as §1
[8] = Growth inhibition of human Colon cancer cells after 48 hrs; details: Cancer cell lines; summary of the method: as §1
NSCLC = test: Growth inhibition of human NSCLC cells after 48 hrs; summary of the method: as §1
K562 = test: Growth inhibition of human K562 cells after 48 hrs; details: K562, 48 h; summary of the method: as §1
MCF7 = test: Growth inhibition of human MCF7 cells after 48 hrs; details: MCF7, 48 h; summary of the method: as §1
SK-MEL-2 = test: Growth inhibition of human SK-MEL-2 cells after 48 hrs; details: SK-MEL-2, 48 h; summary of the method: as §1
RPMI-8226 = test: Growth inhibition of human RPMI8226 cells after 48 hrs; details: RPMI-8226, 48 h; summary of the method: as §1
CCRF-CEM = test: Growth inhibition of human CCRF-CEM cells after 48 hrs; summary of the method: as §1
SF-539 = test: Growth inhibition of human SF539 cells after 48 hrs; details: SF-539, 48 h; summary of the method: as §1
HL-60(TB) = test: Growth inhibition of human HL-60(TB) cells after 48 hrs; details: HL-60, 48 h
Summary of the method: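 NCI 60-cell-line screen over a 5-log dose range. Compounds were dissolved in DMSO, final DMSO under 1%. Duplicate wells were seeded at 6×10^4 cells/ml, with PBS/DMSO vehicle controls at identical dilutions. Cells were incubated 48 h at 37 °C in humidified 5% CO2, diluted 10-fold in saline, and counted by Coulter counter with dilution correction. GI50 read-out.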

UACC-257 = test: Growth inhibition of human UACC257 cells after 48 hrs; details: UACC-257, 48 h; summary of the method: as §1
[9] = read-out: LC50 (the source's name)

O=c1c2cc(I)ccc2nc(-c2cccs2)n1O
GI50 [1]: 49.8 µM | TGI [1]: > 100 µM | GI50 [2]: 34.3 µM | TGI [2]: > 100 µM | GI50 [3]: 39.4 µM | TGI [3]: > 100 µM | GI50 [4]: 33.2 µM | TGI [4]: 94.4 µM | GI50 [5]: 32.1 µM | TGI [5]: 87.9 µM | GI50 [6]: 57.3 µM | TGI [6]: 97.1 µM | GI50 [7]: 39.9 µM | TGI [7]: 98.4 µM | GI50 [8]: 45.8 µM | TGI [8]: > 100 µM | GI50 (NSCLC): 33.2 µM | TGI (NSCLC): 91.2 µM

O=c1c2cc(I)ccc2nc(-c2cccs2)n1/N=C/c1ccccc1
GI50 [1]: > 100 µM | TGI [1]: > 100 µM | GI50 [2]: 63.4 µM | TGI [2]: > 100 µM | GI50 [3]: > 100 µM | TGI [3]: > 100 µM | GI50 [4]: > 100 µM | TGI [4]: > 100 µM | GI50 [5]: > 100 µM | TGI [5]: > 100 µM | GI50 [6]: 90.3 µM | TGI [6]: > 100 µM | GI50 [7]: > 100 µM | TGI [7]: > 100 µM | GI50 [8]: > 100 µM | TGI [8]: > 100 µM | GI50 (NSCLC): > 100 µM | TGI (NSCLC): > 100 µM

CC(=O)CC(=O)Nn1c(-c2cccs2)nc2ccc(I)cc2c1=O
GI50 [1]: 28.9 µM | TGI [1]: 85.1 µM | GI50 [2]: 38.5 µM | TGI [2]: > 100 µM | GI50 [3]: 24.9 µM | TGI [3]: 82.1 µM | GI50 [4]: 27.9 µM | TGI [4]: 89.1 µM | GI50 [5]: 40.9 µM | TGI [5]: 93.6 µM | GI50 [6]: 37.7 µM | TGI [6]: 85.3 µM | GI50 [7]: 20.6 µM | TGI [7]: > 100 µM | GI50 [8]: 28.1 µM | TGI [8]: 90.9 µM | GI50 (NSCLC): 27.5 µM | TGI (NSCLC): 86.4 µM

O=c1c2cc(I)ccc2nc(-c2cccs2)n1Nc1ccccc1
GI50 (K562): 300 nM | TGI (K562): 23 µM | GI50 (MCF7): 2000 nM | TGI (MCF7): > 100 µM | CC50 (MCF7; [9]): > 100 µM | GI50 [1]: 19.7 µM | TGI [1]: 93.1 µM | GI50 [2]: 12.7 µM | TGI [2]: 87.1 µM | GI50 (SK-MEL-2): 300 nM | TGI (SK-MEL-2): 2000 nM | GI50 (RPMI-8226): 5 µM | TGI (RPMI-8226): > 100 µM | CC50 (RPMI-8226; [9]): > 100 µM | GI50 (CCRF-CEM): 51 µM | TGI (CCRF-CEM): > 100 µM | CC50 (CCRF-CEM; [9]): > 100 µM | GI50 (SF-539): 34 µM | TGI (SF-539): > 100 µM | CC50 (SF-539; [9]): > 100 µM | GI50 [3]: 5.9 µM | TGI [3]: > 100 µM | GI50 [4]: 16.3 µM | TGI [4]: 81.9 µM | GI50 [5]: 8.6 µM | TGI [5]: 80.1 µM | GI50 [6]: 8.5 µM | TGI [6]: 85.9 µM | GI50 [7]: 1.61 µM | TGI [7]: > 100 µM | GI50 [8]: 6.5 µM | TGI [8]: 79.2 µM | GI50 (HL-60(TB)): 400 nM | TGI (HL-60(TB)): > 100 µM | CC50 (HL-60(TB); [9]): > 100 µM | GI50 (NSCLC): 8.6 µM | TGI (NSCLC): 88 µM | GI50 (UACC-257): 32 µM | TGI (UACC-257): > 100 µM

O=c1c2cc(I)ccc2nc(-c2cccs2)n1-c1ccc(S(=O)(=O)Nc2nccs2)cc1
GI50 [1]: 34.2 µM | TGI [1]: 84.3 µM | GI50 [2]: 54 µM | TGI [2]: > 100 µM | GI50 [3]: 34.8 µM | TGI [3]: 88.3 µM | GI50 [4]: 41.4 µM | TGI [4]: 87.7 µM | GI50 [5]: 46.5 µM | TGI [5]: > 100 µM | GI50 [6]: 45.2 µM | TGI [6]: 84.8 µM | GI50 [7]: 32.9 µM | TGI [7]: > 100 µM | GI50 [8]: 44.7 µM | TGI [8]: 94.6 µM | GI50 (NSCLC): 38.7 µM | TGI (NSCLC): 89.5 µM
